Assay results reported in ChEMBL document CHEMBL3734716, “Labdane and Clerodane Diterpenoids from Colophospermum mopane” (2015).
Values after ≈ are worked out from the molar mass of the structure shown. Active and inactive are the calls of the source. No cut-off for these calls is given here.

Legend:
Klebsiella pneumoniae = assay: Antibacterial activity against Klebsiella pneumoniae ATCC 13883 after 24 hrs using p-iodonitrotetrazolium violet dye; assay type: functional; details: ATCC 13883, 24 h
Outline: (§1)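 Broth microdilution MIC. Compounds reconstituted in acetone at a 5 mg/mL starting concentration, then serially doubling-diluted in sterile distilled water. Inoculum approx. 1 × 10^6 CFU/mL. Plates sealed and incubated at 37 °C for 24 h. Growth read after adding p-iodonitrotetrazolium violet (0.4 mg/mL); purple-pink means growth. MIC taken as lowest concentration with no growth. Ciprofloxacin positive control (0.01 mg/mL); acetone solvent and culture controls.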

Staphylococcus aureus = assay: Antibacterial activity against Staphylococcus aureus ATCC 25923 after 24 hrs using p-iodonitrotetrazolium violet dye; assay type: functional; details: ATCC 25923, 24 h; outline: as §1
Escherichia coli = assay: Antibacterial activity against Escherichia coli ATCC 8739 after 24 hrs using p-iodonitrotetrazolium violet dye; assay type: functional; details: ATCC 8739, 24 h; outline: as §1
Homo sapiens = organism: Homo sapiens; assay: Modulation of alpha1beta2gamma2S GABAA receptor (unknown origin) expressed in xenopus oocytes assessed as potentiation of GABA-induced chloride current by two-electrode voltage clamp method; assay type: cell-based
Enterococcus faecalis = assay: Antibacterial activity against Enterococcus faecalis ATCC 29212 after 24 hrs using p-iodonitrotetrazolium violet dye; assay type: functional; details: ATCC 29212, 24 h; outline: as §1

SMILES | MIC (Klebsiella pneumoniae) | MIC (Staphylococcus aureus) | MIC (Escherichia coli) | Activity (Homo sapiens) | MIC (Enterococcus faecalis)
C[C@H]1CC[C@H]2C(C)(C)CCC[C@]2(C)[C@@]1(O)CCC1=CC(=O)OC1 | 62.5 µg/mL (≈ 195 µM) | 125 µg/mL (≈ 390 µM) | 250 µg/mL (≈ 780 µM) | inactive | 125 µg/mL (≈ 390 µM)
O=C(O)c1cn(C2CC2)c2cc(N3CCNCC3)c(F)cc2c1=O [CIPROFLOXACIN] | 0.078 µg/mL (≈ 0.235 µM) | 0.156 µg/mL (≈ 0.471 µM) | 0.156 µg/mL (≈ 0.471 µM) | – | 0.156 µg/mL (≈ 0.471 µM)
C[C@H]1CC[C@H]2C(C)(C)[C@H](O)CC[C@]2(C)[C@@]12CC[C@@](C)(CCO)O2 | 62.5 µg/mL (≈ 193 µM) | 93.7 µg/mL (≈ 289 µM) | 125 µg/mL (≈ 385 µM) | inactive | 125 µg/mL (≈ 385 µM)
C/C(=C\C(=O)O)CC[C@@]1(C)[C@H](C)CC[C@@]2(C)C(CO)=CCC[C@H]12 (relative stereo) | 93.8 µg/mL (≈ 293 µM) | 62.5 µg/mL (≈ 195 µM) | 125 µg/mL (≈ 390 µM) | inactive | 125 µg/mL (≈ 390 µM)
C[C@H]1CC[C@H]2C(C)(C)CCC[C@]2(C)[C@@]12CC[C@](C)(CC(=O)O)O2 | 46.9 µg/mL (≈ 145 µM) | 62.5 µg/mL (≈ 194 µM) | 125 µg/mL (≈ 388 µM) | inactive | 125 µg/mL (≈ 388 µM)
C/C(=C\C(=O)O)CC[C@]1(C)[C@@H](C)CC[C@@]2(C)C(CO)=CCC[C@@H]12 | 625 µg/mL (≈ 1950 µM) | 62.5 µg/mL (≈ 195 µM) | 125 µg/mL (≈ 390 µM) | inactive | 62.5 µg/mL (≈ 195 µM)
C[C@@H]1CC[C@@]2(C)[C@H](CC[C@@H]3O[C@@]32C)[C@@]1(C)CCC1=CC(=O)OC1 | – | – | – | inactive | –
C[C@H]1CC=C2[C@@H](CC[C@@H](O)C2(C)C)[C@]1(C)CCC1=CC(=O)OC1 | 62.5 µg/mL (≈ 196 µM) | 93.7 µg/mL (≈ 294 µM) | 125 µg/mL (≈ 393 µM) | inactive | 62.5 µg/mL (≈ 196 µM)
CC(=O)O[C@@H]1CC[C@@]2(C)[C@@H](CC[C@H](C)[C@]23CC[C@](C)(CC(=O)O)O3)C1(C)C | 62.5 µg/mL (≈ 164 µM) | 125 µg/mL (≈ 328 µM) | 125 µg/mL (≈ 328 µM) | inactive | 62.5 µg/mL (≈ 164 µM)
C/C(=C\C(=O)O)CC[C@]1(C)[C@@H](C)CC[C@]2(C)[C@H]1CC[C@H]1O[C@]12C | 62.5 µg/mL (≈ 195 µM) | 62.5 µg/mL (≈ 195 µM) | > 250 µg/mL | inactive | 62.5 µg/mL (≈ 195 µM)
CC1=CCC[C@H]2[C@](C)(CC/C(C)=C/C(=O)O)[C@@H](C)CC[C@@]12C | 93.8 µg/mL (≈ 308 µM) | 15.6 µg/mL (≈ 51.2 µM) | 15.6 µg/mL (≈ 51.2 µM) | inactive | 31.3 µg/mL (≈ 103 µM)
C[C@H]1CC[C@H]2C(C)(C)[C@H](O)CC[C@]2(C)[C@@]12CC[C@](C)(CC(=O)O)O2 | 62.5 µg/mL (≈ 185 µM) | 125 µg/mL (≈ 369 µM) | 125 µg/mL (≈ 369 µM) | inactive | 62.5 µg/mL (≈ 185 µM)
